# Measurements taken from ChEMBL document CHEMBL1125337, “Synthesis and antibacterial activity of a series of basic amides of teicoplanin and deglucoteicoplanin with polyamines” (J Med Chem, 1992).
# Tests used:
# Staphylococcus aureus = experiment: Minimum inhibitory concentration against Staphylococcus aureus L 165; type: functional
# How it was run: (§1)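 MIC (µg/mL) by microbroth dilution in Iso-Sensitest broth; final inoculum 10^4 cfu/mL; 24 h at 37 °C in air.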
# Pseudomonas aeruginosa = experiment: Minimum inhibitory concentration against Pseudomonas aeruginosa ATCC 10145; type: functional; how it was run: as §1
# Enterococcus faecalis = experiment: Minimum inhibitory concentration against Enterococcus faecalis ATCC 7080; type: functional
# How it was run: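 Microbroth dilution MIC (µg/mL), final inoculum 10^4 cfu/mL, incubated 24 h at 37 °C in air.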
# Streptococcus pneumoniae = experiment: Minimum inhibitory concentration against Streptococcus pneumoniae L 44; type: functional
# How it was run: (§2)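 MIC (µg/mL) by microbroth dilution in Todd-Hewitt broth, final inoculum 10^4 cfu/mL, incubated 24 h at 37 °C in air.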
# Escherichia coli = experiment: Minimum inhibitory concentration against Escherichia coli L 47; type: functional; how it was run: as §1
# [1] = test system: Staphylococcus epidermidis; experiment: Minimum inhibitory concentration against Staphylococcus epidermidis ATCC 12228; type: functional; how it was run: as §1
# Streptococcus pyogenes = experiment: Minimum inhibitory concentration against Streptococcus pyogenes L 49; type: functional; how it was run: as §2
# [2] = test system: Staphylococcus haemolyticus; experiment: Minimum inhibitory concentration against Staphylococcus haemolyticus L 602; type: functional; how it was run: as §1
# Proteus vulgaris = experiment: Minimum inhibitory concentration against Proteus vulgaris ATCC 881; type: functional; how it was run: as §1
# [3] = Association constant to Ac2-L-Lys-D-Ala-D-Ala determined at pH 9; Value ranges from (9.5E4-3.5E5)
MIC (Staphylococcus aureus) [µg/mL],MIC (Pseudomonas aeruginosa) [µg/mL],MIC (Enterococcus faecalis) [µg/mL],MIC (Streptococcus pneumoniae) [µg/mL],MIC (Escherichia coli) [µg/mL],MIC [1] [µg/mL],MIC (Streptococcus pyogenes) [µg/mL],MIC (Proteus vulgaris) [µg/mL],Ka [3] [M⁻¹],Structure (SMILES),MIC [2] [µg/mL]
0.125,128,0.125,0.125,32,0.032,0.125,> 128,,CCN(CC)CCN(CCCN)CCCNC(=O)[C@H]1NC(=O)[C@H]2NC(=O)[C@H](NC(=O)[C@@H]3NC(=O)[C@H]4NC(=O)[C@@H](Cc5ccc(c(Cl)c5)Oc5cc3cc(c5O)Oc3ccc(cc3Cl)[C@H]2O)NC(=O)[C@H](N)c2ccc(O)c(c2)Oc2cc(O)cc4c2)c2ccc(O)c(c2)-c2c(O)cc(O)cc21,0.125
0.063,32,0.125,0.125,8,0.063,0.063,128,,CN(C)CCCN1CCCCN(C(=O)[C@H]2NC(=O)[C@H]3NC(=O)[C@H](NC(=O)[C@@H]4NC(=O)[C@H]5NC(=O)[C@@H](Cc6ccc(c(Cl)c6)Oc6cc4cc(c6O)Oc4ccc(cc4Cl)[C@H]3O)NC(=O)[C@H](N)c3ccc(O)c(c3)Oc3cc(O)cc5c3)c3ccc(O)c(c3)-c3c(O)cc(O)cc32)CCCC1,
0.25,,0.125,0.063,,0.125,0.063,,350000,CC(=O)N[C@@H]1[C@H](O[C@@H]2c3ccc(c(Cl)c3)Oc3cc4cc(c3O[C@@H]3O[C@@H](CO)[C@@H](O)[C@H](O)[C@@H]3NC(=O)CCCCCCC(C)C)Oc3ccc(cc3Cl)C[C@H]3NC(=O)[C@H](N)c5ccc(O)c(c5)Oc5cc(O)cc(c5)[C@H](NC3=O)C(=O)N[C@H]4C(=O)N[C@H]3C(=O)N[C@@H]2C(=O)N[C@H](C(=O)N2CCNCCNCCNCCNCCNCC2)c2cc(O)cc(O[C@H]4O[C@H](CO)[C@@H](O)[C@@H](O)[C@@H]4O)c2-c2cc3ccc2O)O[C@@H](CO)[C@@H](O)[C@@H]1O,8
0.125,> 128,0.5,0.25,> 128,0.125,0.25,> 128,,N[C@H]1C(=O)N[C@@H]2Cc3ccc(c(Cl)c3)Oc3cc4cc(c3O)Oc3ccc(cc3Cl)[C@@H](O)[C@@H]3NC(=O)[C@H](NC(=O)[C@@H]4NC(=O)[C@@H](NC2=O)c2cc(O)cc(c2)Oc2cc1ccc2O)c1ccc(O)c(c1)-c1c(O)cc(O)cc1[C@@H](C(=O)N1CCNCCNCCNCCNCCNCC1)NC3=O,1
0.063,16,0.125,0.125,4,0.063,0.063,128,,NCCCN1CCCCN(CCCNC(=O)[C@H]2NC(=O)[C@H]3NC(=O)[C@H](NC(=O)[C@@H]4NC(=O)[C@H]5NC(=O)[C@@H](Cc6ccc(c(Cl)c6)Oc6cc4cc(c6O)Oc4ccc(cc4Cl)[C@H]3O)NC(=O)[C@H](N)c3ccc(O)c(c3)Oc3cc(O)cc5c3)c3ccc(O)c(c3)-c3c(O)cc(O)cc32)CCCC1,0.125
0.125,64,0.125,0.125,8,0.063,0.063,64,,N[C@H]1C(=O)N[C@@H]2Cc3ccc(c(Cl)c3)Oc3cc4cc(c3O)Oc3ccc(cc3Cl)[C@@H](O)[C@@H]3NC(=O)[C@H](NC(=O)[C@@H]4NC(=O)[C@@H](NC2=O)c2cc(O)cc(c2)Oc2cc1ccc2O)c1ccc(O)c(c1)-c1c(O)cc(O)cc1[C@@H](C(=O)NCCN1CCCCNCCCC1)NC3=O,0.125
